Experimental data from different studies.
Compare with care: the assays were run in different laboratories.
Target: Serine/threonine-protein kinase PAK 6 (PAK6, Homo sapiens, UniProt Q9NQU5)

CCN(CC)c1ccc(C2=NNC(=O)CC2C)cc1[N+](=O)[O-] (centres unmarked) — remaining activity (enzyme activity; inhibitor; 10 µM): 126%
CC(C)(C)C(=O)c1sc(NC2CCCCC2)nc1N — remaining activity (enzyme activity; inhibitor; 10 µM): 98%
Cc1ccc(NC(=O)c2ccc(C)c(C(F)(F)F)c2)cc1C#Cc1nn(C2CCC(O)CC2)c2ncnc(N)c12 (centres unmarked) — remaining signal (cell-free assay; 10 µM): 92%
CO[C@H]1CC[C@H](CNc2ccc(S(=O)(=O)NC(=O)c3ccc(N4CCN(CC5=C(c6ccc(Cl)cc6)CC(C)(C)CC5)CC4)cc3Oc3cnc4[nH]ccc4c3)cc2[N+](=O)[O-])CC1 — remaining binding (cell-free assay; competition with immobilised ligand; 1 µM): 75%
Cn1c(=O)n(-c2ccc(C(C)(C)C#N)cc2)c2c3cc(-c4cnc5ccccc5c4)ccc3ncc21 — remaining activity (enzyme activity; inhibitor; 10 µM): 105%
N#CCCc1ccc2c(c1)-c1[nH]c3ccc([N+](=O)[O-])cc3c1CC(=O)N2 — remaining signal (cell-free assay; 0.5 µM): 104%
CCc1ccccc1C(=O)Nc1n[nH]c2c(C)c(F)c(C3C(C#N)=C(C)N(C)C(C)=C3C#N)cc12 — remaining binding (cell-free assay; competition with immobilised ligand; 1 µM): 93%
FC(F)(F)Oc1cccc(-c2cnc3ccc(-c4ccncc4)nn23)c1 — activity vs control (enzyme activity; inhibitor; radiometric; 1 µM): 97%
CS(=O)(=O)NCC[C@H](NC(=O)c1cncc2c1cnn2-c1ccc(F)cc1)c1ccnc(S(C)(=O)=O)c1 — remaining binding (cell-free assay; competition with immobilised ligand; 1 µM): 100%
COc1cc(Nc2cnc(C#N)c(O[C@H](C)CN(C)C)n2)ncc1-c1cnn(C)c1 — remaining activity (enzyme activity; inhibitor; radiometric; 1 µM): 77%
O=C(NCc1ncc(C(F)(F)F)cc1Cl)c1ccc2c(c1)C1(CCS(=O)(=O)CC1)[C@@H](C1CC1)N2S(=O)(=O)c1ccc(F)cc1 — remaining binding (cell-free assay; competition with immobilised ligand; 1 µM): 100%
COc1cc2ncnc(Nc3ccc(Oc4ccccc4)c(C)c3C)c2cc1OC — inhibition (enzyme activity; inhibitor; 1 µM): -6%
O=C1NC(=O)c2cc(Nc3ccc(F)cc3)c(Nc3ccc(F)cc3)cc21 — remaining signal (cell-free assay; 0.5 µM): 106%
Cn1cc(Cl)c2c(Oc3c(F)cc(Nc4cc(Cl)nc(N)n4)cc3F)ccnc21 — remaining binding (cell-free assay; competition with immobilised ligand; 0.1 µM): 100%
Cc1cc(NC(=O)c2cccc3cc(-c4cccc5[nH]nc(N)c45)ccc23)ccc1F — activity vs control (enzyme activity; inhibitor; 0.1 µM): 104%
COc1cc(Cl)c(C(=O)N[C@@H](CN[C@H]2CC[C@@H](N)CC2)Cc2ccc(C#N)cc2)cc1-c1ccc(CN[C@H](C)c2ccc(C)cc2)o1 — remaining activity (enzyme activity; inhibitor; 1 µM): 95%
CCCOc1ccc(OC)c(F)c1C(=O)c1ccc(C(=O)N[C@@H]2CNC[C@H]2NC(=O)c2ccc3[nH]ncc3c2)cc1 — remaining activity (enzyme activity; inhibitor; 10 µM): 68%
CSc1cccnc1N1CCN(Cc2nc3ccccc3[nH]2)CC1 — remaining binding (cell-free assay; competition with immobilised ligand; 1 µM): 100%
CC(C)(O)[C@H]1CC[C@H](Nc2ccc3ncc(-c4cccc(C(F)(F)F)c4)n3n2)CC1 — remaining activity (enzyme activity; inhibitor; 1 µM): 101%
Cc1sc(C(=O)NC2COC2)cc1-n1cc(NC(=O)Nc2c(F)cccc2Cl)cn1 — remaining activity (enzyme activity; inhibitor; 10 µM): 99.9%
CCCOc1ccc([C@@H]2[C@@H](C(=O)O)[C@H](c3ccc4c(c3)OCO4)CN2CC(=O)Nc2c(CC)cccc2CC)cc1 — remaining binding (cell-free assay; competition with immobilised ligand; 1 µM): 83%
CCN(CC)CCNC(=O)c1c(C)[nH]c(/C=C2\C(=O)Nc3ccc(F)cc32)c1C — inhibition (enzyme activity; inhibitor; 0.3 µM): -11%
FC(F)c1nc2ccccc2n1-c1nc(N2CCOCC2)nc(N2CCOCC2)n1 — remaining activity (enzyme activity; inhibitor; 10 µM): 93%
Nc1nc(Nc2ccc(S(N)(=O)=O)cc2)nn1C(=O)c1c(F)cccc1F — remaining signal (cell-free assay; 0.5 µM): 101%
CC(C)(C)c1nc2c(s1)c1nc(N)ncc1c1ccc(NS(=O)(=O)c3c(F)cccc3F)c(F)c12 — remaining activity (enzyme activity; inhibitor; radiometric; 1 µM): 89%
Nc1nc(NC2CCCCC2)sc1C(=O)c1ccccc1 — remaining activity (enzyme activity; inhibitor; 10 µM): 93%
O=C(NCCCC1CCCCC1)c1ccc(CNC(=O)c2cnn(-c3ccccc3)c2C(F)(F)F)cc1 — remaining binding (cell-free assay; competition with immobilised ligand; 0.1 µM): 100%
CNC(=O)c1cc(Oc2ccc(NC(=O)Nc3ccc(Cl)c(C(F)(F)F)c3)cc2)ccn1 — inhibition (enzyme activity; inhibitor; 10 µM): -29%
CN(C)c1nccc(-c2cnn3ncccc23)n1 — remaining binding (binding; 1 µM): 100%
